In ChEMBL document CHEMBL5107963, “Design, synthesis and anti-mycobacterial evaluation of imidazo[1,2-a]pyridine analogues” (RSC Med Chem, 2022) one finds MIC data, which are given here for 31 compounds.

The structures appear in SMILES notation. Values after ≈ are worked out from the molar mass of the structure shown.

By MIC is commonly meant the least concentration at which growth counts as inhibited. A lower MIC goes with greater potency.

In this experiment the test system is Mycobacterium tuberculosis. Description: Anti-mycobacterial activity against Mycobacterium tuberculosis H37Rv incubated for 5 days by alamar blue assay. As to conditions: 120 h, time 5 day. The experiment is classed as functional. A digest of the protocol:
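Inoculum from Löwenstein-Jensen culture suspended in Middlebrook 7H9 broth with 0.2% glycerol and 10% OADC, diluted 1:20. Compounds serially diluted in 7H9, final 100 to 0.4 µg/ml. Sealed plates incubated 37°C for 5 days, then Alamar Blue/10% Tween 80 (1:1) added for 24 h. Blue = no growth, pink = growth; MIC is lowest concentration preventing blue-to-pink change.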
(Resazurin is reduced to fluorescent resorufin, in cell work by metabolically active cells.)
On to `COc1ccc(-c2cn3cc(C4=CCN(C(=O)c5cccc(F)c5)CC4)ccc3n2)cc1OC`, for which the MIC came to 50 µg/mL (≈ 109 µM). To `COc1ccc(-c2cn3cc(C4=CCN(S(=O)(=O)c5ccc(Br)cc5)CC4)ccc3n2)cc1OC` belongs 6.25 µg/mL (≈ 11.3 µM). As to `COc1ccc(-c2cn3cc(C4=CCN(C(=O)C5CCCCC5)CC4)ccc3n2)cc1OC`, the MIC turned out to be 50 µg/mL (≈ 112 µM). To `COc1ccc(-c2cn3cc(C4=CCN(S(=O)(=O)c5ccc(C(C)=O)cc5)CC4)ccc3n2)cc1OC` belongs 6.25 µg/mL (≈ 12.1 µM).

Take `COc1ccc(-c2cn3cc(C4=CCN(C(=O)c5ccco5)CC4)ccc3n2)cc1OC`: the MIC came out at 50 µg/mL (≈ 116 µM). The compound `CCCS(=O)(=O)N1CC=C(c2ccc3nc(-c4ccc(OC)c(OC)c4)cn3c2)CC1` displayed an MIC of 12.5 µg/mL (≈ 28.3 µM). Turning to `COc1ccc(-c2cn3cc(C4=CCN(C(=O)C(C)(C)C)CC4)ccc3n2)cc1OC`, the lowest concentration to inhibit growth (MIC) was 100 µg/mL (≈ 238 µM). The result for `CCS(=O)(=O)N1CC=C(c2ccc3nc(-c4ccc(OC)c(OC)c4)cn3c2)CC1` reads 12.5 µg/mL (≈ 29.2 µM); that for `COc1ccc(-c2cn3cc(C4=CCN(C(=O)c5cccc(C(F)(F)F)c5)CC4)ccc3n2)cc1OC`, 12.5 µg/mL (≈ 24.6 µM); that for `COc1ccc(-c2cn3cc(C4=CCN(S(=O)(=O)c5ccc(Cl)s5)CC4)ccc3n2)cc1OC`, 6.25 µg/mL (≈ 12.1 µM).

On to `COc1ccc(-c2cn3cc(C4=CCN(S(=O)(=O)c5ccc(C(C)(C)C)cc5)CC4)ccc3n2)cc1OC`, for which the MIC stood at 6.25 µg/mL (≈ 11.8 µM). The result for `COc1ccc(-c2cn3cc(C4=CCN(C(=O)c5cocn5)CC4)ccc3n2)cc1OC` reads 50 µg/mL (≈ 116 µM); that for `Nc1ccc(C(=O)O)c(O)c1` [AMINOSALICYLIC ACID], 12.5 µg/mL (≈ 81.6 µM). The result for `COc1ccc(-c2cn3cc(C4=CCN(C(=O)c5ccc(F)cc5)CC4)ccc3n2)cc1OC` reads 25 µg/mL (≈ 54.6 µM). Take `COc1ccc(-c2cn3cc(C4=CCN(S(=O)(=O)C5CC5)CC4)ccc3n2)cc1OC`: the MIC stood at 12.5 µg/mL (≈ 28.4 µM). `COc1ccc(-c2cn3cc(C4=CCN(S(=O)(=O)c5ccc([N+](=O)[O-])cc5)CC4)ccc3n2)cc1OC` came in with an MIC of 6.25 µg/mL (≈ 12 µM).

`COc1ccc(-c2cn3cc(C4=CCN(S(=O)(=O)c5ccc(Br)s5)CC4)ccc3n2)cc1OC` yielded an MIC of 3.12 µg/mL (≈ 5.58 µM).

Take `COc1ccc(-c2cn3cc(C4=CCN(S(=O)(=O)c5ccccc5)CC4)ccc3n2)cc1OC`: the MIC is 25 µg/mL (≈ 52.6 µM). The result for `COc1ccc(-c2cn3cc(C4=CCN(C(C)=O)CC4)ccc3n2)cc1OC` reads over 100 µg/mL; that for `COc1ccc(-c2cn3cc(C4=CCN(S(=O)(=O)C5CCCCC5)CC4)ccc3n2)cc1OC`, 25 µg/mL (≈ 51.9 µM); that for `COc1ccc(-c2cn3cc(C4=CCN(C(=O)C5CC5)CC4)ccc3n2)cc1OC`, 50 µg/mL (≈ 124 µM).

Compound `COc1ccc(-c2cn3cc(C4=CCN(C(=O)COCc5ccccc5)CC4)ccc3n2)cc1OC` gave an MIC of 50 µg/mL (≈ 103 µM). `COc1ccc(-c2cn3cc(C4=CCN(S(=O)(=O)c5ccc(C)cc5)CC4)ccc3n2)cc1OC` had an MIC of 25 µg/mL (≈ 51.1 µM). The result for `COc1ccc(-c2cn3cc(C4=CCN(S(=O)(=O)c5ccc(F)cc5)CC4)ccc3n2)cc1OC` reads 6.25 µg/mL (≈ 12.7 µM); that for `COc1ccc(-c2cn3cc(C4=CCN(S(=O)(=O)c5ccc(Cl)cc5)CC4)ccc3n2)cc1OC`, 6.25 µg/mL (≈ 12.3 µM); that for `COc1ccc(-c2cn3cc(C4=CCN(C(=O)c5cccs5)CC4)ccc3n2)cc1OC`, 25 µg/mL (≈ 56.1 µM).

`CC[C@@H](CO)NCCN[C@@H](CC)CO` [ETHAMBUTOL] showed an MIC of 6.25 µg/mL (≈ 30.6 µM).

The compound `COc1ccc(-c2cn3cc(C4=CCN(C(=O)c5ccccc5F)CC4)ccc3n2)cc1OC` came in with an MIC of 6.25 µg/mL (≈ 13.7 µM). To `COc1ccc(-c2cn3cc(C4=CCN(S(=O)(=O)c5ccc(C(F)(F)F)cc5)CC4)ccc3n2)cc1OC` belongs 6.25 µg/mL (≈ 11.5 µM); to `COc1ccc(-c2cn3cc(C4=CCN(S(=O)(=O)C5CCCC5)CC4)ccc3n2)cc1OC`, 25 µg/mL (≈ 53.5 µM); to `COc1ccc(-c2cn3cc(C4=CCN(C(=O)c5ccccn5)CC4)ccc3n2)cc1OC`, 100 µg/mL (≈ 227 µM).
